Experimental data taken from ChEMBL document CHEMBL5543124, “Lead Compound Development of SRC-3 Inhibitors with Improved Pharmacokinetic Properties and Anticancer Efficacy” (J Med Chem, 2024).
pIC50: −log10 of the molar value. Activity calls are given as the source filed them. No cut-off for these calls is given here.

Tests used:
LNCaP [1] = assay: Antitumor activity against human LNCaP cells xenografted in SCID mouse assessed as reduction in Ki67 expression at 10 mg/kg,ip administration measured after 4 weeks by immunohistochemical analysis; format: functional, organism-based
Outline: (§1)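 LNCaP subcutaneous xenograft tumors in SCID mice, collected at the end of 4 weeks of 10 mg/kg ip daily dosing or vehicle. IHC for Ki67 and cleaved caspase 3 run on eight tumors from eight mice, at least five fields each; positive cells counted; mean ± SEM reported.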

MDA-PCa-118b [2] = assay: Antitumor activity against patient derived MDA-PCa-118b cells xenografted in SCID mouse assessed as reduction in tumor burden in femur at 10 mg/kg,ip administration measured after 4 weeks by hematoxylin and eosin staining based analysis; format: functional, organism-based; details: Homo sapiens
Outline: (§2)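 AR-PDX 118b cells (1×10^5) injected via intra-femoral artery in male SCID mice (8–9 weeks). After 2 weeks, 10 mg/kg/day ip or vehicle for 4 weeks (n = 9/group). X-ray imaging every two weeks. At the end, femurs CT-scanned (5 per group) with 3D-reconstruction tumor size, and H&E histology used for tumor/femur area ratio.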

LNCaP [3] = assay: Antitumor activity against human LNCaP cells xenografted in SCID mouse assessed as reduction in microvascular density at 10 mg/kg,ip administration measured after 4 weeks by immunohistochemical analysis relative to control; format: functional; parameters: scale not given: the % may be the effect or the level left
Outline: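 LNCaP xenografts were grown subcutaneously on both flanks of male SCID mice and treated i.p. at 10 mg/kg once daily for 4 weeks, starting 4 weeks after inoculation, with a vehicle control. Tumors were collected at the end of treatment for CD31 immunohistochemistry. Microvascular structures were counted in at least five areas per tumor, using eight tumors from eight mice. Data are mean ± SEM.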

[4] = Antitumor activity against patient derived MDA-PCa-118b cells xenografted in SCID mouse assessed as reduction in ratio of tumor area to femur area at 10 mg/kg,ip administration measured after 4 weeks by CT imaging analysis; format: functional, Homo sapiens; parameters: scale not given: the % may be the effect or the level left; outline: as §2
PANC-1 = assay: Cytotoxicity against human PANC-1 cells assessed as inhibition of cell growth incubated for 72 hrs by MTT assay; format: functional, cell-based; details: PANC-1, 72 h
Outline: (§3)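 Cells seeded and grown to 70–80% confluence, then exposed for 72 h to a titration series (0.2–1000 nM). Viability read by MTT relative to untreated cells, with 6 replicates per concentration. IC50 fitted with a Hill-slope model.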

LNCaP [5] = assay: Antitumor activity against human LNCaP cells xenografted in SCID mouse assessed as increase in mouse survival at 10 mg/kg,ip administration measured after 4 weeks; format: functional, organism-based
Outline: (§4)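 LNCaP cells (1×10^7) injected subcutaneously on both flanks of male SCID mice. From 4 weeks post-inoculation, 10 mg/kg ip daily for 4 weeks or vehicle (n = 10 vs 11). Caliper tumor size measured weekly (length × width²/2); survival endpoint at tumor diameter 3 cm.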

LNCaP [6] = assay: Antitumor activity against human LNCaP cells xenografted in SCID mouse assessed as reduction in tumor growth at 10 mg/kg,ip administration measured after 1 week; format: functional, organism-based; details: time 1.0 weeks; outline: as §4
LNCaP [7] = assay: Antitumor activity against human LNCaP cells xenografted in SCID mouse assessed as increase in cleaved caspase-3 expression at 10 mg/kg,ip administration measured after 4 weeks by immunohistochemical analysis; format: functional, organism-based; outline: as §1
MCF7 = assay: Cytotoxicity against human MCF7 cells assessed as inhibition of cell growth incubated for 72 hrs by MTT assay; format: functional, cell-based; details: MCF7, 72 h
MDA-MB-468 = assay: Cytotoxicity against human MDA-MB-468 cells assessed as inhibition of cell growth incubated for 72 hrs by MTT assay; format: functional, cell-based; details: MDA-MB-468, 72 h; outline: as §3
[8] = Antitumor activity against patient derived MDA-PCa-118b cells xenografted in SCID mouse assessed as reduction in femur volume at 10 mg/kg,ip administration measured after 4 weeks by CT imaging analysis; format: functional, Homo sapiens; parameters: scale not given: the % may be the effect or the level left; outline: as §2
MDA-PCa-118b [9] = assay: Antitumor activity against patient derived MDA-PCa-118b cells xenografted in SCID mouse assessed as reduction in bone metastasis at 10 mg/kg,ip administration measured after 4 weeks by X-ray imaging analysis; format: functional, organism-based; details: Homo sapiens; outline: as §2
BT-474 = assay: Cytotoxicity against human BT-474 cells assessed as inhibition of cell growth incubated for 72 hrs by MTT assay; format: functional, cell-based; details: BT-474, 72 h; outline: as §3
LNCaP [10] = assay: Antitumor activity against human LNCaP cells xenografted in SCID mouse assessed as increase in positive cells of cleaved caspase-3 at 10 mg/kg,ip administration measured after 4 weeks by immunohistochemical analysis; format: functional; outline: as §1
MDA-PCa-118b [11] = assay: Antitumor activity against patient derived MDA-PCa-118b cells xenografted in SCID mouse assessed as reduction in tumor burden in femur at 10 mg/kg,ip administration measured after 4 weeks by CT imaging analysis; format: functional, organism-based; details: Homo sapiens; outline: as §2
MDA-PCa-118b [12] = assay: Antitumor activity against patient derived MDA-PCa-118b cells xenografted in SCID mouse assessed as reduction in bone damage at 10 mg/kg,ip administration measured after 4 weeks by X-ray imaging analysis; format: functional, organism-based; details: Homo sapiens; outline: as §2
LNCaP [13] = assay: Antitumor activity against human LNCaP cells xenografted in SCID mouse assessed as reduction in tumor growth at 10 mg/kg,ip administration measured after 4 weeks; format: functional; parameters: scale not given: the % may be the effect or the level left
Outline: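 Male SCID mice received 1×10^7 LNCaP cells subcutaneously under the back skin on both sides. Daily i.p. dosing at 10 mg/kg or vehicle began 4 weeks after inoculation and ran for 4 weeks. Tumor length and width were measured weekly, and size was calculated as length × width × width/2.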

LNCaP [14] = assay: Cytotoxicity against human LNCaP cells assessed as inhibition of cell growth incubated for 72 hrs by MTT assay; format: functional, cell-based; outline: as §3

C/C(=N\N=c1/[nH]c2cc(F)c(F)cc2n1C)c1ncccn1
Activity (LNCaP [1]): Active | Activity (MDA-PCa-118b [2]): Active | Activity (LNCaP [3]): >50% | Activity [4]: >50% | pIC50 (PANC-1): 8.10 | Activity (LNCaP [5]): Active | Activity (LNCaP [6]): Active | Activity (LNCaP [7]): Active | pIC50 (MCF7): 8.48 | pIC50 (MDA-MB-468): 7.49 | Activity [8]: >55% | Activity (MDA-PCa-118b [9]): Active | pIC50 (BT-474): 9.00 | Activity (LNCaP [10]): 10% | Activity (MDA-PCa-118b [11]): Active | Activity (MDA-PCa-118b [12]): Active | Activity (LNCaP [13]): >65% | pIC50 (LNCaP [14]): 7.96
